Results gathered from unrelated publications.
Protocols differ between the studies behind these lines.

CC[C@@H]1C=CC(=O)O[C@@H]1C[C@@H](O)[C@H](C)[C@H](OC)[C@@H](C)Cc1ccccc1
GI50 (OVCAR-5; cell growth or viability; MTT; 48 h): 57.5 nM

C[C@]12CC[C@@H]3c4ccc(O)cc4CC[C@H]3[C@@H]1CC[C@@H]2O
EC90 (Capan-2; cell growth or viability; ATP luminescence; 72 h): 150000 nM

CC[C@@H]1C=CC(=O)O[C@@H]1C[C@@H](OC)[C@H](C)[C@H](OC)[C@@H](C)Cc1ccc(F)cc1
GI50 (OVCAR-5; cell growth or viability; MTT; 48 h): 784 nM

COc1cc(Nc2nccc(-c3cnn4nc(OC)ccc34)n2)cc(C(F)(F)F)c1
IC50 (BEN; cell growth or viability; ATP luminescence): > 3000 nM

CC/C(=C(\c1ccccc1)c1ccc(OCCN(C)C)cc1)c1ccccc1
EC90 (Capan-2; cell growth or viability; ATP luminescence; 72 h): 25800 nM

C=CC(=O)N1CCC[C@@H](n2nc(-c3ccc(Oc4ccccc4)cc3)c3c(N)ncnc32)C1
GI50 (Z-138; cell growth or viability; ATP luminescence; 72 h): 17200 nM

COc1ccc(S(=O)(=O)Nc2ccc3oc(-c4ccc(NC(=O)c5cccc(C)c5[N+](=O)[O-])cc4)nc3c2)cc1
EC50 (DLD-1; colony formation): 16000 nM

COc1ccc(-c2ccc(-c3ccc(C(=N)N)nc3)s2)cc1Cl
GI50 (OVCAR-5; cell growth or viability; SRB): 1860 nM

CC#CC(=O)N1CC[C@@H](n2cc(-c3ccc(Oc4c(F)cccc4F)cc3)c3c(N)n[nH]c(=O)c32)C1
GI50 (Granta-519; cell growth or viability; ATP luminescence; 72 h): 2690 nM
